Active and inactive are the calls of the source. The rule behind the calls is not given here.
Tests used:
[1] = test system: Adipocyte; assay: Inhibition of isoproterenol-induced lipolysis in human subcutaneous adipocytes after 5 hrs
[2] = test system: Rattus norvegicus; assay: Reduction of free fatty acid level in po dosed Sprague-Dawley rat plasma relative to baseline; format: functional; set-up: scale not given: the % may be the effect or the level left
How it was run: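 Male Sprague-Dawley rats, 7-10 weeks (~350 g), jugular vein cannulated, fasted 16 hr. Baseline blood drawn, then oral vehicle (PBS, 5% HPBCD or 0.5% methylcellulose) or drug at 2 ml/kg. Blood sampled via cannula at set times; serum NEFA assayed by NEFA-C kit, A550. Expressed as % baseline FFA, four or more independent experiments.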

[3] = test system: Mus musculus; assay: Induction of flushing response in ip dosed C57/BL6 mouse; format: organism-based, C57Bl/6; conditions: in vivo
How it was run: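 Male C57Bl/6 mice, 8-10 weeks, anesthetized with Nembutal i.p. (80 mg/10 ml/kg). Laser Doppler perfusion imaging centred on the ventral right ear. After a 3 min baseline, vehicle or agonist is given i.p. (5 ml/kg) and readings continue about 15 min. Output is % change from pre-injection baseline, 3-26 animals per group.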

[4] = test system: Mus musculus; assay: Reduction of free fatty acid level in ip dosed C57/BL6 mouse plasma after 10 mins; format: functional, organism-based; conditions: C57Bl/6
How it was run: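 Male C57Bl/6 mice, 8-10 weeks (~25 g), fasted 16 hr, dosed i.p. with compound in PBS or PBS vehicle (5 ml/kg). Killed after 10 min; cardiac blood taken and serum obtained by centrifugation at 4°C. NEFA measured colorimetrically with the NEFA-C two-reagent kit, 37°C incubations, A550. Three or more experiments in triplicate; one-way ANOVA with Bonferroni.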

[5] = test system: Mus musculus; assay: Inhibition of nicotinic acid induced flushing response in ip dosed C57/BL6 mouse; format: functional, organism-based; conditions: C57Bl/6
How it was run: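 Laser Doppler ear flushing in anesthetized male C57Bl/6 mice. Vehicle or competing agonist is given i.p. together with Nembutal, 10 min before baseline. After a 3 min baseline, nicotinic acid 30 mg/kg i.p. is injected. Response is % change from pre-nicotinic acid baseline, 5 or 11 animals per group.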

EC50 [1]	SMILES	Activity [2]	Activity [3]	Activity [4]	Activity [5]
5.3 µM	Cc1cc(C(=O)O)on1	75%	Toxic		
72.5 µM	O=C(O)c1cc(Cc2cccc(Cl)c2)n[nH]1	75%		Dose-dependent effect	Active
	CC(C)c1cc(C(=O)O)n[nH]1	75%	Non-toxic	Dose-dependent effect	
0.9 µM	O=C(O)c1cccnc1 [NIACIN]		Toxic		
	O=C(O)c1cc(Cc2cccc(Cl)c2)[nH]n1		Non-toxic		
32.6 µM	O=C(O)c1cc(Cc2cccc(F)c2)[nH]n1	75%	Non-toxic	Dose-dependent effect	
103 µM	O=C(O)c1cc(Cc2cccc(Br)c2)[nH]n1	75%	Non-toxic	Dose-dependent effect	
1.4 µM	Cc1cc(C(=O)O)n[nH]1	75%	Toxic	Dose-dependent effect	

Source: ChEMBL document CHEMBL1147980, “Nicotinic acid receptor agonists differentially activate downstream effectors” (J Biol Chem, 2007)
